This note sets out measurements from ChEMBL document CHEMBL1649139, “A novel gene, erm(41), confers inducible macrolide resistance to clinical isolates of Mycobacterium abscessus but is absent from Mycobacterium chelonae” (2009).

Common to all, as to format: functional
In test [1] the test system is Mycobacteroides abscessus. Put plainly: Antimicrobial activity against Mycobacterium abscessus isolate MC879-2 at day 5 preincubated with 0.1 ug/ml erythromycin for 3 days by broth microdilution method. Background: Dilution methods test growth across graded concentrations, often in twofold steps.
For test [2], the system named is Mycobacteroides abscessus. Put plainly: Antimicrobial activity against Mycobacterium abscessus isolate MC879-2 at day 5 preincubated with 0.1 ug/ml for 3 days by broth microdilution method.
In test [3] the test system is Mycolicibacterium smegmatis. Put plainly: Antimicrobial activity against Mycobacterium smegmatis transformed with erm allele Mycobacterium abscessus isolate MC719 preincubated with 2 ug/ml erythromycin for 20 to 24 hrs by broth microdilution method.
The subject of test [4] is Mycobacteroides abscessus. Put plainly: Antimicrobial activity against Mycobacterium abscessus isolate MC724 at day 3 by broth microdilution method. Conditions: isolate MC724, 72 h. The procedure, abridged: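 Clarithromycin MIC by broth microdilution following CLSI guidelines. Organisms were preincubated […], for 3 days before the assay. This allowed at least two generations, judged by the rise in turbidity. The MIC was read at the stated day, with incubation extended from day 3 to as long as 14 days.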

The test system of test [5] is Mycobacteroides abscessus. Put plainly: Antimicrobial activity against Mycobacterium abscessus isolate MC958 at day 3 preincubated with 0.1 ug/ml erythromycin for 3 days by broth microdilution method. A digest of the protocol:
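To test inducible resistance, cultures were preincubated for 3 days in clarithromycin or erythromycin, within 0.01–1 μg/ml. The period was set so cultures passed at least two generations, judged by turbidity increase. Clarithromycin MIC was then determined by CLSI-conforming broth microdilution and read on the stated day, from day 3 up to 14.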

Test [6] has as its system Mycobacteroides abscessus. Put plainly: Antimicrobial activity against Mycobacterium abscessus isolate MAB30 at day 5 by broth microdilution method. The conditions noted are these: isolate MAB30, 120 h. A digest of the protocol: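 Clarithromycin MIC by CLSI-conforming broth microdilution. Before testing, cultures were preincubated for 3 days, either in medium alone or in clarithromycin or erythromycin (tested range 0.01–1 μg/ml). Preincubation ran for at least two generations, judged by turbidity increase. Plates were read on day 3 and on extended incubation at days 5 to 14.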

For test [7], the system named is Mycobacteroides abscessus. Put plainly: Antimicrobial activity against Mycobacterium abscessus isolate MC720 at day 5 preincubated with 0.1 ug/ml erythromycin for 3 days by broth microdilution method. A digest of the protocol: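 Clinical M. abscessus isolates were preincubated for 3 days, either in medium alone or in clarithromycin or erythromycin at 0.01 to 1 μg/ml, allowing at least two generations of growth judged by turbidity. The clarithromycin MIC was then determined by CLSI-conforming broth microdilution, with plates read on day 3 and on extended incubation (days 5 to 14).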

Test [8] relates to Mycobacteroides abscessus. Put plainly: Antimicrobial activity against Mycobacterium abscessus isolate MC723 at day 9 preincubated with 0.1 ug/ml erythromycin for 3 days by broth microdilution method. The procedure, abridged:
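Clarithromycin MIC by broth microdilution following CLSI guidelines. Before testing, organisms were preincubated for 3 days in medium alone or in clarithromycin or erythromycin (0.01–1 μg/ml), long enough for at least two generations judged by turbidity increase. MICs were read on day 3 and again on extended incubation out to day 14.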

The test system of test [9] is Mycobacteroides abscessus. Put plainly: Antimicrobial activity against Mycobacterium abscessus isolate MC879-2 at day 9 by broth microdilution method. Conditions: isolate MC879-2, 216 h.

`CC[C@H]1OC(=O)[C@H](C)[C@@H](O[C@H]2C[C@@](C)(OC)[C@@H](O)[C@H](C)O2)[C@H](C)[C@@H](O[C@@H]2O[C@H](C)C[C@H](N(C)C)[C@H]2O)[C@](C)(OC)C[C@@H](C)C(=O)[C@H](C)[C@@H](O)[C@]1(C)O` [CLARITHROMYCIN]: the MIC (as a rule, the lowest concentration that inhibits growth of the organism) in test [1] was > 32 µg/mL; in test [2], > 32 µg/mL; in [3] it was 16 µg/mL; in test [4] it was ≤ 0.5 µg/mL; in test [5], ≤ 0.5 µg/mL; in test [6], ≤ 0.5 µg/mL. For the same molecule, the MIC is 4 µg/mL in test [7], > 32 µg/mL in [8] and > 32 µg/mL in test [9].
